Laboratory results taken from ChEMBL document CHEMBL3232870, “Discovery of 3-(4-methanesulfonylphenoxy)-N-[1-(2-methoxy-ethoxymethyl)-1H-pyrazol-3-yl]-5-(3-methylpyridin-2-yl)-benzamide as a novel glucokinase activator (GKA) for the treatment of type 2 diabetes mellitus” (Bioorg Med Chem, 2014).

Tests used:
[1] = Tmax in female Sprague-Dawley rat at 250 mg/kg, po measured on day 1; type: ADME, organism-based; design: dose 250 mg/kg, route oral; conditions: in vivo
Outline: (§1)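 Sprague–Dawley rats of both sexes, 5 weeks old at arrival, received daily oral gavage at 0, 250, 500 or 1000 mg/kg/day for 14 days. Vehicle was 0.5% methylcellulose at 10 mL/kg. Toxicokinetics were taken on Day 1 and Day 14. Necropsy was by Day 15. Testis was fixed in modified Davidson's fixative, paraffin-sectioned and H&E-stained, with histopathology on control and high-dose groups only.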

Cytochrome P450 2C19 = Cytochrome P450 2C19 (Homo sapiens, UniProt P33261); test: Inhibition of CYP2C19 in human liver microsomes; type: ADME
Cytochrome P450 2C19, sequence (P33261 whole entry): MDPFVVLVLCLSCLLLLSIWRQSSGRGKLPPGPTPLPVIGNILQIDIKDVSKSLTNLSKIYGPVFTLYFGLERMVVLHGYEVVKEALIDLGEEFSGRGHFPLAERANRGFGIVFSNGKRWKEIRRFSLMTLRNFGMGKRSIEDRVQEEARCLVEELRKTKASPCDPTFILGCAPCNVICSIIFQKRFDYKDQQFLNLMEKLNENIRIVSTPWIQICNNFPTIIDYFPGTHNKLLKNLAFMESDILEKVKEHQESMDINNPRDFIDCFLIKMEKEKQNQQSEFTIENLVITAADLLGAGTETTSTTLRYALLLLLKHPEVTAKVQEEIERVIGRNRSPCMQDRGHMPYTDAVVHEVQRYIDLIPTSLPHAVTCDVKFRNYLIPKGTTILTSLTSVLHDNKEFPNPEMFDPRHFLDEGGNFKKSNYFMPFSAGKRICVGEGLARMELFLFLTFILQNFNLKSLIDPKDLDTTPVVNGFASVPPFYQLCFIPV
Outline: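 Pooled human liver microsomes (0.25 mg/mL) with a CYP-selective substrate and test compound, preincubated at 37 °C. Stopped on ice with ice-cold acetonitrile, centrifuged, and the supernatant analysed by LC–MS/MS.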

[2] = AUC (0 to t) in male Sprague-Dawley rat at 1000 mg/kg, po measured on day 1; type: ADME, organism-based; design: dose 1000 mg/kg, route oral; conditions: plasma
Outline: (§2)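 Sprague–Dawley rats, 5 weeks old at arrival, both sexes. Given the compound by oral gavage once daily for 14 days at 0, 250, 500 or 1000 mg/kg/day, with 0.5% methylcellulose as vehicle. Toxicokinetic parameters were determined on Day 1 and Day 14.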

[3] = Tmax in female Sprague-Dawley rat at 1000 mg/kg, po measured on day 14; type: ADME, organism-based; design: dose 1000 mg/kg, route oral; conditions: in vivo; outline: as §1
[4] = Metabolic stability in dog liver microsomes assessed as compound remaining after 1 hr relative to control; type: ADME, Canis lupus familiaris; conditions: read-out: Stability
Outline: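 Liver microsomes from mouse, dog or human were incubated with compound for 1 h, and the percentage of compound remaining was determined.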

[5] = Tmax in male Sprague-Dawley rat at 1000 mg/kg, po measured on day 14; type: ADME, organism-based; design: dose 1000 mg/kg, route oral; conditions: in vivo; outline: as §1
[6] = Cmax in female Sprague-Dawley rat at 1000 mg/kg, po measured on day 1; type: ADME, organism-based; design: dose 1000 mg/kg, route oral; conditions: in vivo; outline: as §2
[7] = Tmax in female Sprague-Dawley rat at 1000 mg/kg, po measured on day 1; type: ADME, organism-based; design: dose 1000 mg/kg, route oral; conditions: in vivo; outline: as §1
Salmonella typhimurium [8] = test: Genotoxicity in Salmonella typhimurium TA98 assessed as increase in number of revertants at 1.5 to 5000 ug/plate by Ames test in presence of S9 fraction; type: toxicity, organism-based; conditions: salmonella enterica subsp. enterica serovar typhimurium
Outline: (§3)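 Ames reverse mutation test by direct plate incorporation in S. typhimurium TA98 and TA100, with or without Aroclor 1254-induced rat liver S9 mix. Compound in DMSO at 1.5–5000 µg/plate, plated in top agar, incubated 37 °C for about 50 h, then revertant colonies counted. Plates were checked for precipitation and cytotoxicity. A positive was a reproducible, dose-related increase in revertants of more than 2-fold.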

[9] = Oral bioavailability in Sprague-Dawley rat at 10 mg/kg; type: ADME, organism-based; conditions: in vivo
Outline: (§4)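 Male ICR mice and 7-week-old SD rats received a 3 mg/kg iv bolus or a 10 mg/kg oral gavage dose. Plasma was precipitated with 2 volumes of acetonitrile and analysed by HPLC. Parameters came from noncompartmental analysis.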

Mus musculus [10] = test: Toxicity in C57BL/J6 db/db mouse assessed as effect on body weight at 50 mg/kg, po; type: organism-based; design: dose 50 mg/kg, route oral; conditions: in vivo
[11] = Apparent permeability of the compound by PAMPA; type: physicochemical
[12] = Tmax in female Sprague-Dawley rat at 500 mg/kg, po measured on day 1; type: ADME, organism-based; design: dose 500 mg/kg, route oral; conditions: in vivo; outline: as §1
Canis familiaris = test: Toxicity in Beagle dog assessed as testicular effect administered repeated dose level of 1000 mg/kg/day, po administered on days 3, 6 and 8 by hematoxylin and eosin staining-based microscopy; type: organism-based, Canis lupus familiaris; design: route oral; conditions: in vivo
Outline: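 Dogs received escalating oral doses of 100, 300 and 1000 mg/kg/day over 8 days (Days 3, 6 and 8 for each dose). Vehicle was 0.5% methylcellulose at 5 mL/kg. Two animals were necropsied at termination, and testes were fixed in modified Davidson's fixative, paraffin-embedded, H&E-stained and examined microscopically.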

[13] = Tmax in female Sprague-Dawley rat at 500 mg/kg, po measured on day 14; type: ADME, organism-based; design: dose 500 mg/kg, route oral; conditions: in vivo; outline: as §1
[14] = AUC (0 to t) in male Sprague-Dawley rat at 500 mg/kg, po measured on day 14; type: ADME, organism-based; design: dose 500 mg/kg, route oral; conditions: plasma; outline: as §2
Salmonella typhimurium [15] = test: Genotoxicity in Salmonella typhimurium TA100 assessed as increase in number of revertants at 1.5 to 5000 ug/plate by Ames test in absence of S9 fraction; type: toxicity, organism-based; conditions: salmonella enterica subsp. enterica serovar typhimurium; outline: as §3
[16] = Volume of distribution at steady state in ICR mouse at 3 mg/kg, iv and 10 mg/kg, po; type: ADME, organism-based; conditions: in vivo, read-out: Vdss; outline: as §4
Cytochrome P450 2C8 = biological target: T1, Cytochrome P450 2C8 (Homo sapiens, UniProt P10632); test: Inhibition of CYP2C8 in human liver microsomes; type: ADME
T1 sequence (P10632 whole entry): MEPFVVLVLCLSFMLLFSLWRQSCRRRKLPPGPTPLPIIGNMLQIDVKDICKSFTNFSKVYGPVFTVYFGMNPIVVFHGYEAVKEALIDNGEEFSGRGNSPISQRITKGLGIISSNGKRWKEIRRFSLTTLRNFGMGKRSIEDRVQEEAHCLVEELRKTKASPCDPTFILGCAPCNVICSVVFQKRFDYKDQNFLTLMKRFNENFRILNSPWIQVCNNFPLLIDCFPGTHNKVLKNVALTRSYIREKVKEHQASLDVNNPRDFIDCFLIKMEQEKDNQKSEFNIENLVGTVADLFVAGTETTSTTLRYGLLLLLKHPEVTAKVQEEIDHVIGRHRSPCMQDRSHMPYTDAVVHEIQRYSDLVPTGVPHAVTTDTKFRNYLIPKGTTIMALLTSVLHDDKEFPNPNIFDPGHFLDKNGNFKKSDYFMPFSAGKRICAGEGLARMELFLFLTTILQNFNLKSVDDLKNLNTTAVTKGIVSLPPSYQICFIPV
Outline: (§5)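 Pooled human liver microsomes at 0.25 mg/mL, each with a CYP-selective substrate and test compound up to 25 µM, preincubated at 37 °C. It is stopped on ice with ice-cold acetonitrile and centrifuged, and the supernatant is analysed by LC–MS/MS.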

Cytochrome P450 3A = Cytochrome P450 3A (Homo sapiens, UniProt P08684+P20815+Q9HB55+P24462); test: Inhibition of CYP3A in human liver microsomes; type: ADME; outline: as §5
[17] = Mean residence time in Sprague-Dawley rat at 3 mg/kg, iv and 10 mg/kg, po; type: ADME, organism-based; conditions: in vivo; outline: as §4
[18] = Tmax in male Sprague-Dawley rat at 500 mg/kg, po measured on day 1; type: ADME, organism-based; design: dose 500 mg/kg, route oral; conditions: in vivo; outline: as §1
Mus musculus [19] = test: Antidiabetic activity in glucose-treated C57BL/J6 db/db mouse assessed as reduction of glucose AUC at 50 mg/kg, po preincubated for 30 mins followed by glucose challenge measured after 30 to 180 mins by oral glucose tolerance test relative to control; type: functional; design: scale not given: the % may be the effect or the level left; conditions: in the assay text read “C57BL/J6 mouse” for “C57BL/J6 db/db mouse”
Outline: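 Oral glucose tolerance test. Mice: eight-week-old male C57BL/6 or ten-week-old male C57BLKS/J db/db, fasted overnight with water. Compound or 0.5% methylcellulose vehicle given orally, then an oral 2 g/kg glucose challenge 30 min later. Tail-tip blood glucose was read just before and at 30, 60, 90, 120 and 180 min. AUC was calculated from the time–glucose curve; n = 6.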

[20] = Tmax in Sprague-Dawley rat at 3 mg/kg, iv and 10 mg/kg, po; type: ADME, organism-based; conditions: in vivo; outline: as §4
[21] = Cmax in female Sprague-Dawley rat at 250 mg/kg, po measured on day 14; type: ADME, organism-based; design: dose 250 mg/kg, route oral; conditions: in vivo; outline: as §2

Tmax [1]: 3.7 h | inhibition (INH) (Cytochrome P450 2C19): Not Active | AUC(0-t) [2]: 35400 ng·h/mL | Tmax [3]: 2.7 h | remaining at 1 h [4]: > 60% | Tmax [5]: 5 h | Cmax [6]: 7590 ng/mL | Tmax [7]: 2.7 h | bioavailability [9]: 22% | Papp [11]: 2.62 ×10⁻⁶ cm/s | Tmax [12]: 3.3 h | Tmax [13]: 1.3 h | AUC(0-t) [14]: 13600 ng·h/mL | Vd [16]: 0.18 L/kg | inhibition (INH) (Cytochrome P450 2C8): Not Active | inhibition (INH) (Cytochrome P450 3A): Not Active | MRT [17]: 0.37 h | Tmax [18]: 3.7 h | Tmax [20]: 0.42 h | Cmax [21]: 5200 ng/mL
Structure (SMILES): COCCOCn1ccc(NC(=O)c2cc(Oc3ccc(S(C)(=O)=O)cc3)cc(-c3ncccc3C)c2)n1
Activity (Salmonella typhimurium [8]): Non-toxic | Activity (Mus musculus [10]): Non-toxic | Activity (Canis familiaris): Non-toxic | Activity (Salmonella typhimurium [15]): Non-toxic | Activity (Mus musculus [19]): 32.3%
